From ChEMBL document CHEMBL1629614, “Inhibition of methionyl-tRNA synthetase by REP8839 and effects of resistance mutations on enzyme activity” (Antimicrob Agents Chemother, 2009)

How the values were obtained:
[1] = test system: C=C(F)c1sc(CNCCCNc2cc(=O)c3ccccc3[nH]2)c(C)c1Br; assay: Activity of Bacillus stearothermophilus MetRS by ATP:PPi exchange assay in presence of methionine; conditions: Geobacillus stearothermophilus
[2] = test system: C=C(F)c1sc(CNCCCNc2cc(=O)c3ccccc3[nH]2)c(C)c1Br; assay: Activity of Bacillus stearothermophilus MetRS by ATP:PPi exchange assay in presence of ATP; conditions: Geobacillus stearothermophilus
Staphylococcus aureus [3] = assay: Activity of Staphylococcus aureus MetRS by ATP:PPi exchange assay in presence of ATP
Procedure, shortened: (§1)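 Purified S. aureus MetRS (wild type or mutant; E. coli-expressed, ammonium sulfate cut, anion exchange) at 30 nM. ATP:PPi exchange at 30°C in 100 mM Tris-HCl pH 8.0, 5–10 mM Mg acetate, 80 mM KCl, 2.5 mM DTT, [32P]PPi plus cold PPi equal to ATP. Quenched with EDTA over 1–10 min, PEI-cellulose TLC, phosphorimager. Initial velocities versus varied ATP or methionine fit to Michaelis-Menten.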

Staphylococcus aureus [4] = assay: Ratio of Kcat to Km for Staphylococcus aureus MetRS in presence of methionine
Staphylococcus aureus [5] = assay: Activity of […] by scintillation proximity assay in presence of tRNA
Escherichia coli [6] = assay: Activity of Escherichia coli MetRS by ATP:PPi exchange assay in presence of methionine
Streptococcus pneumoniae [7] = assay: Activity of Streptococcus pneumoniae MetRS1 by ATP:PPi exchange assay in presence of ATP
Staphylococcus aureus [8] = assay: Ratio of Kcat to Km for Staphylococcus aureus MetRS in presence of tRNA
Escherichia coli [9] = assay: Activity of Escherichia coli MetRS by ATP:PPi exchange assay in presence of ATP
Staphylococcus aureus [10] = assay: Activity of Staphylococcus aureus MetRS by ATP:PPi exchange assay in presence of methionine; procedure, shortened: as §1
Homo sapiens [11] = organism: Homo sapiens; assay: Activity of human mitochondrial MetRS by ATP:PPi exchange assay in presence of ATP
Staphylococcus aureus [12] = assay: Ratio of Kcat to Km for Staphylococcus aureus MetRS in presence of ATP
Procedure, shortened: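 Purified recombinant S. aureus MetRS (30 nM) was assayed by ATP:PPi exchange at 30°C in Tris pH 8.0 with Mg acetate, KCl and DTT. [32P]PPi was matched to ATP, and ATP or methionine was varied. Time points from 1 to 10 min were quenched with EDTA, separated by PEI-cellulose TLC and read by phosphorimager. Initial rates were fitted to Michaelis-Menten.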

Streptococcus pneumoniae [13] = assay: Activity of Streptococcus pneumoniae MetRS1 by ATP:PPi exchange assay in presence of methionine
Homo sapiens [14] = organism: Homo sapiens; assay: Activity of human mitochondrial MetRS by ATP:PPi exchange assay in presence of methionine

Chain of Methionine--tRNA ligase (Geobacillus stearothermophilus), P23920 (P23920 whole entry): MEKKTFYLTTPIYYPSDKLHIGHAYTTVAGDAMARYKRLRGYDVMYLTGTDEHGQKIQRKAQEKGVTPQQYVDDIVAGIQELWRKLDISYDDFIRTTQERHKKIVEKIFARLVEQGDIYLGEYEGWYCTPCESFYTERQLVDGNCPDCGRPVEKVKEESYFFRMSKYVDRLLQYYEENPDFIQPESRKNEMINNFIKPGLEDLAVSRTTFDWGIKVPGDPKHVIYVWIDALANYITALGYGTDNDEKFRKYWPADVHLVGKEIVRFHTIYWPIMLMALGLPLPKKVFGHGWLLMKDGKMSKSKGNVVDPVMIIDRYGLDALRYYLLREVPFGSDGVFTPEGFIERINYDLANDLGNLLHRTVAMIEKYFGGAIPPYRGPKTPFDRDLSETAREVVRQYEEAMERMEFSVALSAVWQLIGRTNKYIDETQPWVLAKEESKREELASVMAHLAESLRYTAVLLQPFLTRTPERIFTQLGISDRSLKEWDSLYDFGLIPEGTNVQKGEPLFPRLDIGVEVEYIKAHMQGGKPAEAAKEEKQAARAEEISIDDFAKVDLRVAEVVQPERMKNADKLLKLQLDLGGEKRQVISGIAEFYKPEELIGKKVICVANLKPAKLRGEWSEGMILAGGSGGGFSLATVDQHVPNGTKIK

Row | Compound | Km [1] | Km [2] | Km (Staphylococcus aureus [3]) | kcat/Km (Staphylococcus aureus [4]) | Km (Staphylococcus aureus [5]) | kcat (Staphylococcus aureus [5]) | Km (Escherichia coli [6]) | Km (Streptococcus pneumoniae [7]) | kcat/Km (Staphylococcus aureus [8]) | Km (Escherichia coli [9]) | Km (Staphylococcus aureus [10]) | Km (Homo sapiens [11]) | kcat/Km (Staphylococcus aureus [12]) | Km (Streptococcus pneumoniae [13]) | Km (Homo sapiens [14])
1 | Methionine--tRNA ligase (Geobacillus stearothermophilus), P23920 | 6 µM | 1 µM | – | – | – | – | – | – | – | – | – | – | – | – | –
2 | C=C(F)c1sc(CNCCCNc2cc(=O)c3ccccc3[nH]2)c(C)c1Br | – | – | 500 µM | 250000 M⁻¹ s⁻¹ | 1 µM | 0.49 s⁻¹ | 20 µM | 514 µM | 490000 M⁻¹ s⁻¹ | 20 µM | 100 µM | 85 µM | 50000 M⁻¹ s⁻¹ | 53 µM | 20 µM
